The target of assay [1] is T1, Peroxisome proliferator-activated receptor gamma (Homo sapiens) (UniProt P37231).
T1 sequence (whole entry): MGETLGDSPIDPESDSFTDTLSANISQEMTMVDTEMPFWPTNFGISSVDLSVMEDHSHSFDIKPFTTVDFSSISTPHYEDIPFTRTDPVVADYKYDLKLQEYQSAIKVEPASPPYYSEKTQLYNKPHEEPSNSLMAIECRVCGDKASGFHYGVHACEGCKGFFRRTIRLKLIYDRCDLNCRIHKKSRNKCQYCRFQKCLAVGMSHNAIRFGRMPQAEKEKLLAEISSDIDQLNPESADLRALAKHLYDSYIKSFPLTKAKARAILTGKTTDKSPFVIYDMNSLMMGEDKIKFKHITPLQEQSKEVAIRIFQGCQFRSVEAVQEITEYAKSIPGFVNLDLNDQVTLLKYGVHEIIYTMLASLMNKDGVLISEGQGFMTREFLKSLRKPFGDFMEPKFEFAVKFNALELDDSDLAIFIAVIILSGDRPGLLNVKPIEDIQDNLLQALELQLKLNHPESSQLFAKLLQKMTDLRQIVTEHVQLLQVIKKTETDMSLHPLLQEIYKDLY
The assay is described as follows: Transactivation of human PPARgamma expressed in human MCF7 cells harboring pPPRE3-tk-luc reporter at 10 uM after 24 hrs by luciferase reporter gene assay relative to control. Type of assay: cell-based. Put shortly: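 MCF-7 cells transfected with a pPPRE3tk-luc reporter are exposed to compound (10μM) for 24 h. Luciferase activity is normalized to β-Gal activity and expressed as fold induction over a solvent control set to 1. Three independent experiments are run, each with duplicate transfections. Values are mean ± s.e.m.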
Background: Reporter assays use an easily measured gene product as a stand-in for the process of interest.

The species named for assay [2] is Rattus norvegicus. The assay is described as follows: Blocking activity at AT1 receptor in rat aortic vascular smooth muscle cells assessed as inhibition of angiotensin-2-induced calcium flux at 10 uM preincubated for 20 mins followed by angiotensin-2 addition by Fura-2-AM dye based scanning fluorometric method relative to control. Put shortly:
(§1)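 Rat aortic smooth muscle cells. Angiotensin II-mediated intracellular calcium release is followed by fluorescence. A first screen is run at a single concentration. Compounds that pass are retested at various concentrations to derive IC50, with losartan tested in each experiment. Values are expressed as the ratio of the compound's IC50 to losartan's IC50.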
In general terms: Calcium flux is commonly read through the fluorescence of an indicator in the cells.

The species entered for assay [3] is Rattus norvegicus. The assay is described as follows: Ratio of test compound IC50 to losartan IC50 for bocking activity at AT1 receptor in rat aortic vascular smooth muscle cells assessed as inhibition of angiotensin-2-induced calcium flux. Summed up: as §1
Assay [4] deals with Rattus norvegicus. The assay is described as follows: Antihypertensive activity in angiotensin 2-induced Wistar rat hypertensive model assessed as reduction in angiotensin 2-induced mean arterial pressure at 6 x 10^-5mol/kg, iv. Format: functional, organism-based. Put shortly: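 Adult male Wistar rats; angiotensin II given as i.v. bolus at 10-10 mol/kg, with no pretreatment or after i.v. pretreatment at 6.10−5 mol/kg. Read-out is the change in mean arterial pressure in mm Hg, reported as mean ± sem.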

Our source for the Activity, inhibition and Ratio IC50 values is ChEMBL document CHEMBL4270651, “Synthesis and evaluation of new designed multiple ligands directed towards both peroxisome proliferator-activated receptor-γ and angiotensin II type 1 receptor” (Eur J Med Chem, 2018).

Active and inactive are the calls of the source. No cut-off for these calls is given here.

In the case of `CC(C)(C)OC(=O)c1ccccc1-c1ccc(Cn2cc(COc3ccc(CC4SC(=O)NC4=O)cc3)nn2)cc1` (configuration not stated), in assay [1], the outcome was Active.

As to `CCCCc1ncc(CCCOc2ccc(CC3SC(=O)NC3=O)cc2)n1Cc1ccc(-c2ccccc2-c2nn[nH]n2)cc1` (configuration not stated), in the assay filed under Rattus norvegicus [2], the inhibition (commonly the relative decrease from the control value, in per cent) was above 50%. Also, in the assay listed under Rattus norvegicus [3], the Ratio IC50 amounted to 1.1. Besides, the outcome in assay [1] was inactive.

`CCCCc1nc(Cl)c(/C=C/C(=O)Oc2ccc(CC3SC(=O)NC3=O)cc2)n1Cc1ccc(-c2ccccc2-c2nn[nH]n2)cc1` (configuration not stated): the inhibition in the assay listed under Rattus norvegicus [2] is above 50%. Moreover, in the assay listed under Rattus norvegicus [3], the Ratio IC50 came out at 3.2. In assay [1], the result was Active.

With `CCCCc1nc(Cl)c(COc2ccc(/C=C3\SC(=O)NC3=O)cc2)n1Cc1ccc(-c2ccccc2-c2nn[nH]n2)cc1`, the inhibition in the assay listed under Rattus norvegicus [2] was below 50%. Also, the result in assay [1] was inactive.

For the molecule `O=C1NC(=O)C(Cc2ccc(OCc3cn(Cc4ccc(-c5ccccc5C(=O)O)cc4)nn3)cc2)S1` (configuration not stated), the inhibition result in the assay filed under Rattus norvegicus [2] is “inactive”. The outcome in assay [1] was inactive.

As for `CCCCc1nc(COc2ccc(CC3SC(=O)NC3=O)cc2)cn1Cc1ccc(-c2ccccc2C(=O)O)cc1` (configuration not stated), the inhibition in the assay filed under Rattus norvegicus [2] was above 50%. Moreover, the Ratio IC50 in the assay filed under Rattus norvegicus [3] was found to be 5. Further, in assay [1], the outcome was Active.

For `CCCCc1nc(Cl)c(COc2ccc(CC3SC(=O)NC3=O)cc2)n1Cc1ccc(-c2ccccc2-c2nn[nH]n2)cc1` (configuration not stated), the inhibition in the assay listed under Rattus norvegicus [2] was above 50%. Moreover, the Ratio IC50 in the assay listed under Rattus norvegicus [3] was found to be 6.3. The outcome in assay [1] was inactive. The outcome in the assay on Rattus norvegicus [4] was Active.

In the case of `Cc1c(C)c2c(c(C)c1OCc1ccc(-c3ccccc3C(=O)O)cc1)CCC(C)(COc1ccc(CC3SC(=O)NC3=O)cc1)O2` (configuration not stated), in the assay listed under Rattus norvegicus [2], the inhibition entry was “inactive”. The outcome in assay [1] was Active.

On to `COC(=O)c1ccccc1N[C@@H](Cc1ccc(OCC2(C)CCc3c(C)c(O)c(C)c(C)c3O2)cc1)C(=O)O` (some centres not stated), for which the result in assay [1] was Active.

Regarding `CCCc1nc2c(C)cc(-c3nc4ccccc4n3C)cc2n1Cc1ccc(-c2ccccc2C(=O)O)cc1`, the outcome in assay [1] was Active.

In the case of `CCCCCS(=O)(=O)NC(=O)/C=C/c1c(Cl)nc(CCCC)n1Cc1ccc(-c2ccccc2-c2nn[nH]n2)cc1`, the inhibition in the assay filed under Rattus norvegicus [2] is above 50%. Further, the Ratio IC50 in the assay filed under Rattus norvegicus [3] amounted to 11.1. In addition, in assay [1], the result was Active.

Take `O=C1NC(=O)C(Cc2ccc(OCc3cn(Cc4ccc(-c5ccccc5C(=O)O)cc4)cn3)cc2)S1` (configuration not stated): the inhibition in the assay filed under Rattus norvegicus [2] is above 50%. The Ratio IC50 in the assay filed under Rattus norvegicus [3] turned out to be 3.4. The outcome in assay [1] was inactive.

For `CC(C)(C)OC(=O)c1ccccc1-c1ccc(Cn2cc(CCOc3ccc(CC4SC(=O)NC4=O)cc3)nn2)cc1` (configuration not stated), in assay [1], the result was Active.

`Cc1c(C)c2c(c(C)c1OCc1ccc(-c3ccccc3C(=O)OC(C)(C)C)cc1)CCC(C)(COc1ccc(/C=C3\SC(=O)NC3=O)cc1)O2` (configuration not stated): the outcome in assay [1] was Active.

Turning to `CCCCc1nc(Cl)c(/C=C/C(=O)Oc2ccc(C[C@H](Nc3ccccc3C(=O)OC)C(=O)O)cc2)n1Cc1ccc(-c2ccccc2-c2nn[nH]n2)cc1`, in the assay listed under Rattus norvegicus [2], the inhibition was above 50%. Besides, the Ratio IC50 in the assay listed under Rattus norvegicus [3] was determined as 3.8. In addition, in assay [1], the outcome was Active.

For `Cc1c(C)c2c(c(C)c1OCc1ccc(-c3ccccc3C(=O)O)cc1)CCC(C)(COc1ccc(/C=C3\SC(=O)NC3=O)cc1)O2` (configuration not stated), in assay [1], the result was Active.

Turning to `CCCCc1nc(Cl)c(CCCOc2ccc(CC3SC(=O)NC3=O)cc2)n1Cc1ccc(-c2ccccc2-c2nn[nH]n2)cc1` (configuration not stated), the inhibition in the assay listed under Rattus norvegicus [2] was above 50%. The Ratio IC50 in the assay filed under Rattus norvegicus [3] turned out to be 0.4. Also, the result in assay [1] was inactive.

`CCCCc1nc(Cl)c(CO)n1Cc1ccc(-c2ccccc2-c2nnn[nH]2)cc1`: the inhibition in the assay listed under Rattus norvegicus [2] amounted to 78%. In addition, the outcome in assay [1] was inactive. In the assay with Rattus norvegicus [4], the result was Active.

Turning to `CCCCc1c(COc2ccc(CC3SC(=O)NC3=O)cc2)nnn1Cc1ccc(-c2ccccc2C(=O)O)cc1` (configuration not stated), in the assay filed under Rattus norvegicus [2], the inhibition result was “inactive”. Further, the outcome in assay [1] was Active.

Regarding `CCCCc1nc(CCCOc2ccc(CC3SC(=O)NC3=O)cc2)cn1Cc1ccc(-c2ccccc2C(=O)O)cc1` (configuration not stated), the inhibition in the assay listed under Rattus norvegicus [2] is above 50%. In the assay filed under Rattus norvegicus [3], the Ratio IC50 is 16.2. In addition, the outcome in assay [1] was Active.

`O=C1NC(=O)C(Cc2ccc(OCCc3cn(Cc4ccc(-c5ccccc5C(=O)O)cc4)nn3)cc2)S1` (configuration not stated): the inhibition entry in the assay listed under Rattus norvegicus [2] is “inactive”. Moreover, the outcome in assay [1] was inactive.

On to `CCCCCCCCCCCCOCc1c(Cl)nc(CCCC)n1Cc1ccc(-c2ccccc2-c2nn[nH]n2)cc1`, for which the inhibition in the assay listed under Rattus norvegicus [2] is above 50%. The Ratio IC50 in the assay listed under Rattus norvegicus [3] turned out to be 43.2. Besides, the result in assay [1] was Active.

Take `COC(=O)c1ccccc1N[C@@H](Cc1ccc(OCC2(C)CCc3c(C)c(OCc4ccc(-c5ccccc5C(=O)O)cc4)c(C)c(C)c3O2)cc1)C(=O)O` (some centres not stated): the inhibition result in the assay listed under Rattus norvegicus [2] is “inactive”. For the same molecule, the result in assay [1] was Active.
